Laboratory results taken from publication PMC3082041 (Cancer Chemotherapy and Pharmacology, 2010).
Where two headings read alike, the source gives them in different places.

Tests used:
[1] = published clinical result; cited from earlier work
[2] = test system: plasma VEGF, E-selectin, tPA, VCAM-1, PAI-1, urine VEGF; assay: Angiogenesis-related biomarkers in plasma and urine; format: in vivo, human (Japanese patients); conditions: 14 patients
[3] = Plasma pharmacokinetics of TSU-68; format: in vivo, human (Japanese patients); conditions: for AUC(0-t) / Cmax / half-life / Tmax: human, oral
advanced solid tumors = assay: Antitumor effect; format: in vivo, human (Japanese patients)
In short: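 Tumours measured before treatment and at 4 weeks, scored by Japan Society for Cancer Therapy (WHO-based) criteria. PR: ≥50% shrinkage held ≥4 weeks. NC: <50% shrinkage or ≤25% enlargement held ≥4 weeks. PD: ≥25% enlargement or new lesions. Tumour-type-related markers measured before therapy. Patients with progression were taken off study.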

Caucasian patients = conditions: cited from earlier work
[4] = test system: liver cytochrome P450, CYP1A1/2; conditions: non-clinical studies; cited from earlier work
tumor xenograft explants = conditions: athymic mice, many types of tumor; cited from earlier work
[5] = Urinary excretion of TSU-68; format: in vivo, human (Japanese patients); conditions: any dose level
In short: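 Dosing was once daily on days 1 and 29 and bid on days 2–28. Drug measured by validated HPLC-UV (LLOQ 0.1 μg/mL). Excretion expressed as percentage of dose.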

## Cc1[nH]c(/C=C2\C(=O)Nc3ccccc32)c(C)c1CCC(=O)O [TSU-68, (Z)-3-[2,4-dimethyl-5-(2-oxo-1,2-dihydro-indol-3-ylidenemethyl)-1H-pyrrol-3-yl]-propionic acid]
[1]
  AUC on day 56 compared with day 28: similar
[2]
  change of plasma VEGF, E-selectin, tPA and VCAM-1: not changed substantially
[2]; average
  PAI-1, increase over the baseline: more than 20%
  urine VEGF, increase over the baseline: more than 20%
[2]; baseline 24.3 ± 6.7 ng/ml
  PAI-1, average after treatment: 29.5 ± 11.3 ng/mL
[2]; baseline 96.6 ± 62.4 pg/ml
  urine VEGF, average after treatment: 132.1 ± 93.6 pg/mL
[3]; after the first dose, plasma
  time to reach Cmax: ~ 2.5 h
[3]; plasma, 200 mg/m2, AUC0–t, 200 mg/m^2, Day 1, 3 patients, plasma
  AUC(0-t): 45600 ± 21000 ng·h/mL
[3]; plasma, 200 mg/m2, AUC0–t, 200 mg/m^2, Day 8, 3 patients, plasma
  AUC(0-t): 20600 ± 6200 ng·h/mL
[3]; plasma, 200 mg/m2, AUC0–t, 200 mg/m^2, Day 29, 3 patients, plasma
  AUC(0-t): 21200 ± 9500 ng·h/mL
[3]; plasma, 200 mg/m2, Cmax, 200 mg/m^2, Day 1, 3 patients, plasma
  Cmax: 10600 ± 6040 ng/mL
[3]; plasma, 200 mg/m2, Cmax, 200 mg/m^2, Day 8, 3 patients, plasma
  Cmax: 6670 ± 3700 ng/mL
[3]; plasma, 200 mg/m2, Cmax, 200 mg/m^2, Day 29, 3 patients, plasma
  Cmax: 6350 ± 3780 ng/mL
[3]; plasma, 200 mg/m2, T1/2, 200 mg/m^2, Day 1, 3 patients, plasma
  half-life: 8.03 ± 3.82 h
[3]; plasma, 200 mg/m2, T1/2, 200 mg/m^2, Day 8, 3 patients, plasma
  half-life: 4.8 ± 2.14 h
[3]; plasma, 200 mg/m2, T1/2, 200 mg/m^2, Day 29, 3 patients, plasma
  half-life: 3.59 ± 1.71 h
[3]; plasma, 200 mg/m2, Tmax, 200 mg/m^2, Day 1, 3 patients, plasma
  Tmax: 2.3 ± 1.5 h
[3]; plasma, 200 mg/m2, Tmax, 200 mg/m^2, Day 8, 3 patients, plasma
  Tmax: 1.7 ± 0.3 h
[3]; plasma, 200 mg/m2, Tmax, 200 mg/m^2, Day 29, 3 patients, plasma
  Tmax: 1.7 ± 0.8 h
[3]; plasma, 400 mg/m2, AUC0–t, 400 mg/m^2, Day 1, 3 patients, plasma
  AUC(0-t): 58200 ± 16800 ng·h/mL
[3]; plasma, 400 mg/m2, AUC0–t, 400 mg/m^2, Day 8, 3 patients, plasma
  AUC(0-t): 25000 ± 9400 ng·h/mL
[3]; plasma, 400 mg/m2, AUC0–t, 400 mg/m^2, Day 29, 2 patients, plasma
  AUC(0-t): 22900 ng·h/mL
[3]; plasma, 400 mg/m2, Cmax, 400 mg/m^2, Day 1, 3 patients, plasma
  Cmax: 11700 ± 3810 ng/mL
[3]; plasma, 400 mg/m2, Cmax, 400 mg/m^2, Day 8, 3 patients, plasma
  Cmax: 7210 ± 1060 ng/mL
[3]; plasma, 400 mg/m2, Cmax, 400 mg/m^2, Day 29, 2 patients, plasma
  Cmax: 6350 ng/mL
[3]; plasma, 400 mg/m2, T1/2, 400 mg/m^2, Day 1, 3 patients, plasma
  half-life: 7.89 ± 4.04 h
[3]; plasma, 400 mg/m2, T1/2, 400 mg/m^2, Day 8, 3 patients, plasma
  half-life: 3.53 ± 0.43 h
[3]; plasma, 400 mg/m2, T1/2, 400 mg/m^2, Day 29, 2 patients, plasma
  half-life: 5.36 h
[3]; plasma, 400 mg/m2, Tmax, 400 mg/m^2, Day 1, 3 patients, plasma
  Tmax: 2.5 ± 1.3 h
[3]; plasma, 400 mg/m2, Tmax, 400 mg/m^2, Day 8, 3 patients, plasma
  Tmax: 1.8 ± 0.3 h
[3]; plasma, 400 mg/m2, Tmax, 400 mg/m^2, Day 29, 2 patients, plasma
  Tmax: 1 h
[3]; plasma, 800 mg/m2, AUC0–t, 800 mg/m^2, Day 1, 6 patients, plasma
  AUC(0-t): 83300 ± 32700 ng·h/mL
[3]; plasma, 800 mg/m2, AUC0–t, 800 mg/m^2, Day 8, 5 patients, plasma
  AUC(0-t): 44600 ± 17300 ng·h/mL
[3]; plasma, 800 mg/m2, AUC0–t, 800 mg/m^2, Day 29, 4 patients, plasma
  AUC(0-t): 30000 ± 16700 ng·h/mL
[3]; plasma, 800 mg/m2, Cmax, 800 mg/m^2, Day 1, 6 patients, plasma
  Cmax: 14600 ± 5650 ng/mL
[3]; plasma, 800 mg/m2, Cmax, 800 mg/m^2, Day 8, 5 patients, plasma
  Cmax: 10600 ± 1830 ng/mL
[3]; plasma, 800 mg/m2, Cmax, 800 mg/m^2, Day 29, 4 patients, plasma
  Cmax: 10700 ± 4690 ng/mL
[3]; plasma, 800 mg/m2, T1/2, 800 mg/m^2, Day 1, 6 patients, plasma
  half-life: 9.93 ± 6.01 h
[3]; plasma, 800 mg/m2, T1/2, 800 mg/m^2, Day 8, 5 patients, plasma
  half-life: 4.31 ± 2.72 h
[3]; plasma, 800 mg/m2, T1/2, 800 mg/m^2, Day 29, 4 patients, plasma
  half-life: 4.37 ± 4.05 h
[3]; plasma, 800 mg/m2, Tmax, 800 mg/m^2, Day 1, 6 patients, plasma
  Tmax: 2.8 ± 1.1 h
[3]; plasma, 800 mg/m2, Tmax, 800 mg/m^2, Day 8, 5 patients, plasma
  Tmax: 1.5 ± 0.4 h
[3]; plasma, 800 mg/m2, Tmax, 800 mg/m^2, Day 29, 4 patients, plasma
  Tmax: 2.1 ± 0.3 h
[3]; plasma, 1200 mg/m^2, Cmax, 1,200 mg/m^2, Day 1, 3 patients, plasma
  Cmax: 16000 ± 1910 ng/mL
[3]; plasma, 1200 mg/m^2, Cmax, 1,200 mg/m^2, Day 8, 3 patients, plasma
  Cmax: 8150 ± 4220 ng/mL
[3]; plasma, 1200 mg/m^2, Cmax, 1,200 mg/m^2, Day 29, 3 patients, plasma
  Cmax: 6710 ± 884 ng/mL
[3]; plasma, 1200 mg/m^2, T1/2, 1,200 mg/m^2, Day 1, 3 patients, plasma
  half-life: 8.33 ± 4.65 h
[3]; plasma, 1200 mg/m^2, T1/2, 1,200 mg/m^2, Day 8, 3 patients, plasma
  half-life: 2.78 ± 0.9 h
[3]; plasma, 1200 mg/m^2, T1/2, 1,200 mg/m^2, Day 29, 3 patients, plasma
  half-life: 4.84 ± 3.29 h
[3]; plasma, 1200 mg/m^2, Tmax, 1,200 mg/m^2, Day 1, 3 patients, plasma
  Tmax: 2.2 ± 0.8 h
[3]; plasma, 1200 mg/m^2, Tmax, 1,200 mg/m^2, Day 8, 3 patients, plasma
  Tmax: 1.8 ± 0.3 h
[3]; plasma, 1200 mg/m^2, Tmax, 1,200 mg/m^2, Day 29, 3 patients, plasma
  Tmax: 1.7 ± 0.3 h
[3]; steady-state exposure, 200 mg/m^2, IC50 from ref 16
  trough plasma level versus IC50 for VEGF and PDGF receptors cellular assay: above the IC50
Advanced solid tumors; 15 patients, 200-1,200 mg/m^2 bid
  partial or complete responses: No partial or complete responses were seen
Advanced solid tumors; non-small cell lung cancer 2, thymoma 1, peritoneal sarcoma 1
  patients with stable disease: Four
Caucasian patients; day 1, Caucasian patients
  AUC: 70000 ng·h/mL
Caucasian patients; day 28, Caucasian patients
  AUC: 32000 ng·h/mL
[4]
  induction of liver cytochrome P450, CYP1A1/2: causes induction of liver cytochrome P450, CYP1A1/2
Tumor xenograft explants
  antitumor activity against tumor xenograft explants: significant antitumor activity
[5]
  Urinary excretion of TSU-68: below 1 % of dose
